In ChEMBL document CHEMBL5380775, “Visible-Light-Controlled Histone Deacetylase Inhibitors for Targeted Cancer Therapy” (J Med Chem, 2023):
Each block holds one compound with its values, some of them ahead of it. Active and inactive are the calls of the source. No cut-off for these calls is given here.

Key:
[1] = Stability of compound in DMSO assessed as half life at 25 to 50 uM in presence of illumination with 380 to 550 nm light; type: physicochemical; details: dose 25-50 µM
Method in brief: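 Solutions of 25–50 μM in DMSO illuminated 2 min at the cis-forming wavelength. Absorbance then followed at fixed intervals in the dark at room temperature, at the wavelength of largest isomer difference. Half-life from an exponential-decay fit.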

HeLa [2] = test: Anticancer activity against human HeLa cells assessed as inhibition of cell growth incubated for 48 hrs in dark by MTS assay; type: functional, cell-based
Method in brief: (§1)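 HeLa cells in DMEM with 10% FBS, seeded at 5 × 10³ cells/well 24 h before treatment. Dark stocks heated to 60 or 80 °C. Light stocks preilluminated 3 min at 380 nm (11 mW/cm²). Stocks diluted in DMEM to 20× final, final DMSO 0.5%. Exposure 24 or 48 h. MTS read 2 h at 37 °C, absorbance 490 nm; % of nontreated cells.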

HT-29 [3] = test: Cytotoxicity against human HT-29 cells assessed as reduction in cell viability at 50 uM incubated for 48 hrs in dark condition by MTS assay; type: functional, cell-based
Method in brief: (§2)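 HT29 and MCF7 cells in DMEM with 10% FBS, seeded at 1 × 10⁴ cells/well; compound added 24 h later. Dark stocks heated to 60 or 80 °C; light stocks preilluminated 3 min at 380 or 550 nm. Tested at 50 μM, final DMSO 0.5%, for 48 h. MTS read 2 h at 37 °C, absorbance 490 nm; viability as % of nontreated cells.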

MCF7 [4] = test: Cytotoxicity against human MCF7 cells assessed as reduction in cell viability at 50 uM incubated for 48 hrs in dark condition by MTS assay; type: functional, cell-based; method in brief: as §2
KG-1 [5] = test: Cytotoxicity against human KG-1 cells assessed as reduction in cell viability at 50 uM incubated for 48 hrs in dark condition by celltiter glo assay; type: functional, cell-based
Method in brief: (§3)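 KG1 suspension cells grown in IMDM with 20% FBS, 1 × 10⁴ cells/well. Dark stocks heated to 60 or 80 °C; light stocks preilluminated 3 min at 380 or 550 nm. Exposure 50 μM for 48 h. CellTiter-Glo added, 10 min at room temperature, luminescence read; % of nontreated cells.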

HT-29 [6] = test: Cytotoxicity against human HT-29 cells assessed as reduction in cell viability at 50 uM incubated for 48 hrs in presence of illumination with 380 nm light by MTS assay; type: functional, cell-based; method in brief: as §2
MCF7 [7] = test: Cytotoxicity against human MCF7 cells assessed as reduction in cell viability at 50 uM incubated for 48 hrs in presence of illumination with 380 nm light by MTS assay; type: functional, cell-based; method in brief: as §2
KG-1 [8] = test: Cytotoxicity against human KG-1 cells assessed as reduction in cell viability at 50 uM incubated for 48 hrs in presence of illumination with 380 nm light by celltiter glo assay; type: functional, cell-based; method in brief: as §3
HT-29 [9] = test: Cytotoxicity against human HT-29 cells assessed as reduction in cell viability at 50 uM incubated for 48 hrs in presence of illumination with 550 nm light by MTS assay; type: functional, cell-based; method in brief: as §2
MCF7 [10] = test: Cytotoxicity against human MCF7 cells assessed as reduction in cell viability at 50 uM incubated for 48 hrs in presence of illumination with 550 nm light by MTS assay; type: functional, cell-based; method in brief: as §2
KG-1 [11] = test: Cytotoxicity against human KG-1 cells assessed as reduction in cell viability at 50 uM incubated for 48 hrs in presence of illumination with 550 nm light by celltiter glo assay; type: functional, cell-based; method in brief: as §3
[12] = molecular target: Histone deacetylase (Homo sapiens) (UniProt Q13547+O15379+Q9UBN7+Q92769+Q9UQL6+Q8WUI4+Q9BY41+Q96DB2+P56524+Q9UKV0+Q969S8); test: Inhibition of HDAC in human HeLa cells at 50 uM incubated for 3 hrs by fluorescence based analysis; type: cell-based
Method in brief: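 Live-cell HDAC assay: HeLa in DMEM/10% FBS, 15 × 10³ cells/well, seeded 24 h before. Compound added at 50 μM final, either heat-relaxed to trans (60 or 80 °C, dark) or LED-illuminated 3 min. Boc-Lys(Ac)-AMC substrate at 100 μM final, 3 h at 37 °C. […] Fluorescence ex 380/em 460 nm. Activity as % of untreated cells after no-substrate blank subtraction.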

HeLa [13] = test: Anticancer activity against human HeLa cells assessed as reduction in cell viability upto 100 uM incubated for 48 hrs in dark by MTS assay; type: functional, cell-based; method in brief: as §1
HeLa [14] = test: Anticancer activity against human HeLa cells assessed as inhibition of cell growth incubated for 24 hrs in dark condition by MTS assay; type: functional, cell-based; method in brief: as §1
HeLa [15] = test: Anticancer activity against human HeLa cells assessed as inhibition of cell growth incubated for 48 hrs in presence of illumination with 380 nm light by MTS assay; type: functional, cell-based; method in brief: as §1
Histone deacetylase 1 [16] = molecular target: T1, Histone deacetylase 1 (Homo sapiens, UniProt Q13547); test: Inhibition of human recombinant HDAC1 using Boc-Lys(Ac)-AMC as substrate incubated for 1 hrs in presence of illumination with 380 nm light by fluorescence based assay
[17] = Stability of the compound assessed as half life in DMEM by HPLC analysis; type: physicochemical
Method in brief: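 10 mM DMSO stock illuminated 2 min (LED array plate at maximum power, e.g. 380 nm at 11 mW/cm²), then diluted to 10 μM in DMEM with 0.1% DMSO. Kept at 37 °C in an incubator in the dark; samples taken at fixed intervals and analysed by HPLC. Cis thermal half-life obtained by fitting the decay to an exponential function.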

Histone deacetylase 1 [18] = molecular target: T1, Histone deacetylase 1; test: Inhibition of human recombinant HDAC1 using Boc-Lys(Ac)-AMC as substrate incubated for 1 hrs in presence of illumination with 420 nm light by fluorescence based assay
Histone deacetylase 1 [19] = molecular target: T1, Histone deacetylase 1; test: Inhibition of human recombinant HDAC1 using Boc-Lys(Ac)-AMC as substrate incubated for 1 hrs in dark by fluorescence based assay
Histone deacetylase 1 [20] = molecular target: T1, Histone deacetylase 1; test: Inhibition of human recombinant HDAC1 using Boc-Lys(Ac)-AMC as substrate incubated for 1 hrs in presence of illumination with 550 nm light by fluorescence based assay
Histone deacetylase 1 [21] = molecular target: T1, Histone deacetylase 1; test: Inhibition of human recombinant HDAC1 using Boc-Lys(Ac)-AMC as substrate at 0.003 to 10 uM incubated for 1 hrs in dark by fluorescence based assay; details: dose 0.003-10 µM
Method in brief: (§4)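 Recombinant human HDAC1 at 8 ng/well with Boc-Lys(Ac)-AMC 15 μM in Tris buffer pH 8 with 0.1 mg/mL BSA. Compound 10 μM to 3 nM, 1 h at room temperature. Dark: stocks heated to 60 or 80 °C. Light: stocks preilluminated 3 min, then continuous 550 nm at 6 mW/cm². […] Fluorescence ex 380/em 460 nm, blank-subtracted.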

Histone deacetylase 1 [22] = molecular target: T1, Histone deacetylase 1; test: Inhibition of human recombinant HDAC1 using Boc-Lys(Ac)-AMC as substrate at 0.003 to 10 uM incubated for 1 hrs in presence of illumination with 550 nm light by fluorescence based assay; details: dose 0.003-10 µM; method in brief: as §4
[23] = Stability of the compound assessed as half life in buffer; type: physicochemical
[24] = in the assay text read “380 nm light” for “550 nm light”

T1 sequence (Q13547 whole entry): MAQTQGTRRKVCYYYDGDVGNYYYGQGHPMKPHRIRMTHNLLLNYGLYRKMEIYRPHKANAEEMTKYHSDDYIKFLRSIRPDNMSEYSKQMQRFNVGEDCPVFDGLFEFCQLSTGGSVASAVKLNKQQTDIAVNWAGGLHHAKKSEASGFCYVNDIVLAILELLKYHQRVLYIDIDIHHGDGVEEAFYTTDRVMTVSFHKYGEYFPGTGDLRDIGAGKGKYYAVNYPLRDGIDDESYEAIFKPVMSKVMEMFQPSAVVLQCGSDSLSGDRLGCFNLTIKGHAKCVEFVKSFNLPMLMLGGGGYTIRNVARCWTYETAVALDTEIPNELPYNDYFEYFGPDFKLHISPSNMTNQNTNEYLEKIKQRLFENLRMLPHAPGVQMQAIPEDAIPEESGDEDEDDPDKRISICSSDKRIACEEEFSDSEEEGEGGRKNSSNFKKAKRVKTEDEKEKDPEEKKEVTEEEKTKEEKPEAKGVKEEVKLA

Compound: COc1cc(F)c(/N=N/c2c(F)cc(/C=C/C(=O)NO)cc2F)c(F)c1
- half-life at up to 50 µM [1]: 218 h

Compound: COc1ccc(/N=N/c2ccc(/C=C/C(=O)Nc3cc(-c4cccs4)ccc3N)cc2)cc1
- Activity (HeLa [13]): inactive
- Activity (HT-29 [3]): inactive
- Activity (MCF7 [4]): inactive
- Activity (KG-1 [5]): inactive
- Activity (HT-29 [6]): Active
- Activity (MCF7 [7]): Active
- Activity (KG-1 [8]): Active
- Activity (HT-29 [9]; [24]): Active
- Activity (MCF7 [10]): Active
- Activity (KG-1 [11]): Active
- inhibition (HeLa [14]): inactive
- inhibition [12]: Active
- half-life at up to 50 µM [1]: 4.5 h

Compound: COc1ccc(/N=N/c2ccc(C(=O)NO)cc2)cc1
- half-life at up to 50 µM [1]: 18.7 h

Compound: CN(C)c1ccc(/N=N/c2ccc(C(=O)Nc3ccccc3N)cc2)cc1
- half-life at up to 50 µM [1]: 0.0717 h

Compound: COc1cc(Cl)c(/N=N/c2c(Cl)cc(C(=O)Nc3ccccc3N)cc2Cl)c(Cl)c1
- inhibition (Histone deacetylase 1 [19]): inactive
- inhibition (Histone deacetylase 1 [20]): inactive
- inhibition (Histone deacetylase 1 [21]): inactive
- inhibition (Histone deacetylase 1 [22]): inactive
- half-life at up to 50 µM [1]: 8.3 h

Compound: CN(C)c1cc(F)c(/N=N/c2c(F)cc(/C=C/C(=O)Nc3ccccc3N)cc2F)c(F)c1
- IC50 (Histone deacetylase 1 [18]): 1200 nM
- inhibition (Histone deacetylase 1 [21]): inactive
- half-life at up to 50 µM [1]: 5.4 h

Compound: COc1cc(F)c(/N=N/c2c(F)cc(C(=O)Nc3ccccc3N)cc2F)c(F)c1
- half-life [17]: 113 h
- Activity (HT-29 [3]): inactive
- Activity (MCF7 [4]): inactive
- Activity (KG-1 [5]): inactive
- Activity (HT-29 [6]): Active
- Activity (MCF7 [7]): Active
- Activity (KG-1 [8]): Active
- Activity (HT-29 [9]): Active
- Activity (MCF7 [10]): Active
- Activity (KG-1 [11]): Active
- inhibition [12]: Active
- half-life at up to 50 µM [1]: 1010 h

Compound: COc1ccc(/N=N/c2ccc(CCC(=O)Nc3ccccc3N)cc2)cc1
- inhibition (HeLa [2]): inactive
- Activity (HeLa [15]): inactive
- half-life at up to 50 µM [1]: 20.1 h

Compound: COc1ccc(/N=N/c2ccc(/C=C/C(=O)NO)cc2)cc1
- half-life [23]: 2.7 h
- half-life at up to 50 µM [1]: 2.7 h

Compound: COc1ccc(/N=N/c2ccc(C(=O)Nc3ccccc3N)cc2)cc1
- inhibition (HeLa [2]): inactive
- half-life at up to 50 µM [1]: 20.8 h

More lines, main results first:

- inhibition [12]: Active
- half-life at up to 50 µM [1]: 178 h
Compound: COc1cc(F)c(/N=N/c2c(F)cc(/C=C/C(=O)Nc3ccccc3N)cc2Cl)c(Cl)c1
- inhibition (HeLa [2]): inactive
- Activity (HT-29 [3]): inactive
- Activity (MCF7 [4]): inactive
- Activity (KG-1 [5]): inactive
- Activity (HT-29 [6]): Active
- Activity (MCF7 [7]): Active
- Activity (KG-1 [8]): Active
- Activity (HT-29 [9]): Active
- Activity (MCF7 [10]): Active
- Activity (KG-1 [11]): Active

- inhibition [12]: Active
- half-life at up to 50 µM [1]: 223 h
Compound: COc1cc(F)c(/N=N/c2c(F)cc(/C=C/C(=O)Nc3ccccc3N)cc2F)c(F)c1
- inhibition (HeLa [2]): inactive
- Activity (HT-29 [3]): inactive
- Activity (MCF7 [4]): inactive
- Activity (KG-1 [5]): inactive
- Activity (HT-29 [6]): Active
- Activity (MCF7 [7]): Active
- Activity (KG-1 [8]): Active
- Activity (HT-29 [9]): Active
- Activity (MCF7 [10]): Active
- Activity (KG-1 [11]): Active

- half-life at up to 50 µM [1]: 4.3 h
Compound: COc1ccc(/N=N/c2ccc(/C=C/C(=O)Nc3ccccc3N)cc2Cl)c(Cl)c1
- inhibition (HeLa [2]): inactive
- inhibition (HeLa [15]): inactive

- IC50 (Histone deacetylase 1 [16]): 460 nM
- half-life at up to 50 µM [1]: 9.9 h
Compound: COc1ccc(/N=N/c2ccc(/C=C/C(=O)Nc3ccccc3N)cc2F)c(F)c1
- inhibition (HeLa [2]): inactive
- inhibition (HeLa [15]): inactive

- half-life [17]: 0.667 h
- inhibition [12]: Active
- half-life at up to 50 µM [1]: 3.1 h
Compound: COc1ccc(/N=N/c2ccc(/C=C/C(=O)Nc3ccccc3N)cc2)cc1
- Activity (HeLa [13]): inactive
- Activity (HT-29 [3]): inactive
- Activity (MCF7 [4]): inactive
- Activity (KG-1 [5]): inactive
- Activity (HT-29 [6]): Active
- Activity (MCF7 [7]): Active
- Activity (KG-1 [8]): Active
- Activity (HT-29 [9]; [24]): Active
- Activity (MCF7 [10]): Active
- Activity (KG-1 [11]): Active

- IC50 (Histone deacetylase 1 [18]): 5000 nM
- half-life at up to 50 µM [1]: 0.135 h
Compound: CN(C)c1cc(Cl)c(/N=N/c2c(Cl)cc(/C=C/C(=O)Nc3ccccc3N)cc2Cl)c(Cl)c1

- inhibition (Histone deacetylase 1 [21]): inactive
- half-life at up to 50 µM [1]: 13.8 h
Compound: COc1cc(Cl)c(/N=N/c2c(Cl)cc(/C=C/C(=O)Nc3ccccc3N)cc2Cl)c(Cl)c1
